# Test results: the RNAGym collection of RNA variant scans (doi:10.1002/anie.201605470)
# B1: Osa-1-4 twister ribozyme (parent)
# chain: CCGCCUAACACUGCCAAUGCCGGUCCCAAGCCCGGAUAAAAGUGGAGGGGGCGG
# Variants of: B1
# Experiment: self-cleavage, relative activity (ratio to wild type); higher = more cleavage; co-transcriptional
# How it was run: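 A DNA template for a 54-nucleotide Oryza sativa twister ribozyme was synthesised with 97 % wild-type base and 1 % of each other base at the 48 positions downstream of the cleavage site. It was transcribed in vitro for 2 h at 37 °C, allowing co-transcriptional self-cleavage, then reverse-transcribed with a template-switching oligonucleotide, PCR-amplified and deep-sequenced. Cleavage status was scored from reads with or without upstream sequence. Relative activity is fraction cleaved normalised to wild type.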
row,Variant,self-cleavage
1,C11U G48U,0.05
2,C11U G48A,0.07
3,C11U G48C,0.06
4,C11U C52U,0.98
5,C11U C52A,0.83
6,C11U C52G,0.81
7,C11U G35A,0.65
8,C11U G35U,0.69
9,C11U G35C,0.18
10,C11U G44A,0.8
11,C11U G44U,0.67
12,C11U G44C,0.84
13,C11U G50A,0.44
14,C11U G50C,0.72
15,C11U G50U,0.88
16,C11U G13U,0.04
17,C11U G13C,0.04
18,C11U G13A,0.05
19,C11U C27G,0.06
20,C11U C27U,0.12
21,C11U C27A,0.14
22,C11U C9U,0.65
23,C11U C9A,0.26
24,C11U C9G,0.36

row,Variant,self-cleavage
1,C11U G22A,0.59
2,C11U G22C,0.04
3,C11U G22U,0.22
4,C11G U12C,0.08
5,C11G U12A,0.15
6,C11G U12G,0.08
7,C11G G49C,0.03
8,C11G G49A,0.05
9,C11G G49U,0.05
10,U12A U43G,0.09
11,U12A U43A,0.13
12,U12A U43C,0.11
13,U12A U37A,0.71
14,U12A U37C,1
15,U12A U37G,1
16,C11U G23A,0.1
17,C11U G23U,0.05
18,C11U G23C,0.04
19,U12C U37C,0.44
20,U12C U37A,0.51
21,U12C U37G,0.66
22,U12A,0.99
23,U12C,0.66
24,C11U G51C,0.05

row,Variant,self-cleavage
1,C11U G51U,0.12
2,C11U G51A,0.34
3,C11U G47U,0.07
4,C11U G47A,0.09
5,C11U G47C,0.07
6,C11U G30A,0.04
7,C11U G30C,0.05
8,C11U G30U,0.03
9,C11G G48A,0.03
10,C11G G48C,0.03
11,C11G G48U,0.03
12,C11U G42A,0.93
13,C11U G42C,0.85
14,C11U G42U,0.47
15,U12A U18C,0.76
16,U12A U18A,0.91
17,U12A U18G,0.76
18,C11G G50A,0.11
19,C11G G50U,0.42
20,C11G G50C,0.15
21,C11U U12A,0.6
22,C11U U12G,0.37
23,C11U U12C,0.47
24,C11G G51A,0.07

row,Variant,self-cleavage
1,C11G G51C,0.03
2,C11G G51U,0.05
3,C11U C15G,0.19
4,C11U C15A,0.21
5,C11U C15U,0.13
6,C11U G49A,0.09
7,C11U G49U,0.09
8,C11U G49C,0.08
9,C11U C33U,0.51
10,C11U C33A,0.07
11,C11U C33G,0.06
12,C11G G53A,0.17
13,C11G G53C,0.04
14,C11G G53U,0.07
15,C11G G54U,0.36
16,C11G G54C,0.32
17,C11G G54A,0.3
18,U12A U24G,0.03
19,U12A U24A,0.07
20,U12A U24C,0.08
21,C11G U18C,0.24
22,C11G U18G,0.54
23,C11G U18A,0.52
24,C11U C32U,0.07

row,Variant,self-cleavage
1,C11U C32A,0.06
2,C11U C32G,0.08
3,C11U G45A,0.09
4,C11U G45U,0.09
5,C11U G45C,0.06
6,C11U U43C,0.26
7,C11U U43A,0.62
8,C11U U43G,0.2
9,C11G U24G,0.04
10,C11G U24C,0.04
11,C11G U24A,0.04
12,U12C U24A,0.05
13,U12C U24G,0.03
14,U12C U24C,0.06
15,C11U C20G,0.09
16,C11U C20A,0.71
17,C11U C20U,0.78
18,C11G G47A,0.04
19,C11G G47C,0.04
20,C11G G47U,0.04
21,U12C U43C,0.08
22,U12C U43A,0.11
23,U12C U43G,0.09
24,C11U C31A,0.03

row,Variant,self-cleavage
1,C11U C31G,0.06
2,C11U C31U,0.37
3,C11G U43C,0.08
4,C11G U43G,0.05
5,C11G U43A,0.15
6,C11U U24C,0.1
7,C11U U24G,0.06
8,C11U U24A,0.06
9,C11U G53A,0.62
10,C11U G53U,0.14
11,C11U G53C,0.07
12,C11U C25G,0.05
13,C11U C25A,0.08
14,C11U C25U,0.52
15,C11U U18C,0.71
16,C11U U18A,0.85
17,C11U U18G,0.7
18,C11U,0.94
19,C11U G34A,0.39
20,C11U G34U,0.19
21,C11U G34C,0.08
22,C11U G54U,0.79
23,C11U G54C,0.8
24,C11U G54A,0.78

row,Variant,self-cleavage
1,C11U C21G,0.11
2,C11U C21A,0.29
3,C11U C21U,0.91
4,C11G U37C,0.69
5,C11G U37G,0.71
6,C11G U37A,0.38
7,U12C U18G,0.61
8,U12C U18A,0.46
9,U12C U18C,0.38
10,C11U C14U,0.17
11,C11U C14G,0.09
12,C11U C14A,0.07
13,C11G G45C,0.04
14,C11G G45U,0.06
15,C11U G19U,0.1
16,C11U G19A,0.23
17,C11U G19C,0.07
18,C11U C26A,0.05
19,C11U C26G,0.08
20,C11U C26U,0.6
21,C11U U37C,1.02
22,C11U U37G,0.94
23,C11U U37A,0.62
